Laboratory results as given in PMC8605766 (ACS chemical neuroscience, 2021).
Where “and” joins values, the source holds several entries; their conditions need not be identical. Identical values can stand only once.

Experiments:
[1] = target: S1PR1 (Rattus norvegicus, UniProt P48303); assay: In vitro autoradiography of [^3H]CS1P1 in the rat brain and spinal cord; assay type: binding; details: 10 μM NIBR-0213
Procedure, shortened: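 Frozen 14 μm sections from adult SD rat brain and spinal cord, pre-incubated 5 min at RT in HBSS with 10 mM HEPES, 5 mM MgCl₂, 0.2% BSA, 0.1 mM EDTA, pH 7.4. Labelled with 0.5 nM radioligand, 1 h at RT with shaking. […] Washed 3 × 5 min, ice-cold water dip, air-dried overnight. Film exposure 15 days with tritium standards. Specific binding = total − nonspecific in randomly chosen ROIs.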

[2] = tested on: MS patients; details: particularly deep gray matter structures; cited from earlier work
[3] = target: recombinant human S1PR1 (hS1PR1) membranes (Homo sapiens, UniProt P21453); assay: Competition binding assay against [^3H]CS1P1 with recombinant hS1PR1 membranes; details: displacement of 8 nM [^3H]CS1P1, recombinant hS1PR1 membranes
recombinant human S1PR1 (hS1PR1) membranes, sequence (P21453 whole entry): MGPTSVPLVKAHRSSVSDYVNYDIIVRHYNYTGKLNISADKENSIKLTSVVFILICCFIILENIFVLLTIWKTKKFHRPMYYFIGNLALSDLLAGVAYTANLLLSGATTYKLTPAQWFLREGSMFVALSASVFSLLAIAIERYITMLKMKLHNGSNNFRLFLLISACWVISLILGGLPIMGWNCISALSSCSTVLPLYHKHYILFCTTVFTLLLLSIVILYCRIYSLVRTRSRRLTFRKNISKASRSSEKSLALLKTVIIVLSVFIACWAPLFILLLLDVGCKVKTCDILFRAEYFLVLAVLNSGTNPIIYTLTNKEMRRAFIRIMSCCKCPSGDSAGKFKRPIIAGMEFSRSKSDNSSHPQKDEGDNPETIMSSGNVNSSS

S1PR1, sequence (P48303 whole entry): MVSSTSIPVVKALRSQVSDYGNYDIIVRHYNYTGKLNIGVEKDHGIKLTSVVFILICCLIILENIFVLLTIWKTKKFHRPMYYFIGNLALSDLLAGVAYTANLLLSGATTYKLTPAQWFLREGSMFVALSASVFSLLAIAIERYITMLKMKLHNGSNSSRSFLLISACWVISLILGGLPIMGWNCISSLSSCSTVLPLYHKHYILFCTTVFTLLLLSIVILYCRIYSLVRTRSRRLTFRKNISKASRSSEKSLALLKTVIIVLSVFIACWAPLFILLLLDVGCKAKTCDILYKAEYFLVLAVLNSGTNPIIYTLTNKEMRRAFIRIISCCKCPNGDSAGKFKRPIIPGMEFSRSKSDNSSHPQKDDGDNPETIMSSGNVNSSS

Structure (SMILES): Cc1cc([C@@H](C)Nc2cccc(-c3cc(C)c(C(=O)N[C@@H](C)C(=O)O)c(C)c3)c2)ccc1Cl [NIBR-0213]
- blocking of [^3H]CS1P1 radioactivity [1]: can be blocked

Structure (SMILES): CCCCCCCCc1ccc(CCC(N)(CO)CO)cc1 [fingolimod]
- effect on brain atrophy [2]: reduced brain atrophy

Structure (SMILES): CCCCCCCCCCCCC/C=C/[C@@H](O)[C@@H](N)COP(=O)(O)O [S1P, Sphingosine-1-phosphate]
- Ki [3]: < 10 nM and 5.7 nM
